Measured values: ChEMBL document CHEMBL4680220, “Synthesis and biological evaluation of acridine-based histone deacetylase inhibitors as multitarget agents against Alzheimer's disease” (Eur J Med Chem, 2020)

Assays:
Histone deacetylase 5 = Histone deacetylase 5 (Homo sapiens, UniProt Q9UQL6); experiment: Inhibition of recombinant human C-terminal His-tagged HDAC5 (656 to 1122 residues) expressed in baculovirus infected Sf9 insect cells using fluorogenic HDAC 2A substrate preincubated for 5 mins followed by substrate addition and measured after 30 mins by fluorescence assay
Chain of Histone deacetylase 5 (Q9UQL6 whole entry, the tested form may be a part): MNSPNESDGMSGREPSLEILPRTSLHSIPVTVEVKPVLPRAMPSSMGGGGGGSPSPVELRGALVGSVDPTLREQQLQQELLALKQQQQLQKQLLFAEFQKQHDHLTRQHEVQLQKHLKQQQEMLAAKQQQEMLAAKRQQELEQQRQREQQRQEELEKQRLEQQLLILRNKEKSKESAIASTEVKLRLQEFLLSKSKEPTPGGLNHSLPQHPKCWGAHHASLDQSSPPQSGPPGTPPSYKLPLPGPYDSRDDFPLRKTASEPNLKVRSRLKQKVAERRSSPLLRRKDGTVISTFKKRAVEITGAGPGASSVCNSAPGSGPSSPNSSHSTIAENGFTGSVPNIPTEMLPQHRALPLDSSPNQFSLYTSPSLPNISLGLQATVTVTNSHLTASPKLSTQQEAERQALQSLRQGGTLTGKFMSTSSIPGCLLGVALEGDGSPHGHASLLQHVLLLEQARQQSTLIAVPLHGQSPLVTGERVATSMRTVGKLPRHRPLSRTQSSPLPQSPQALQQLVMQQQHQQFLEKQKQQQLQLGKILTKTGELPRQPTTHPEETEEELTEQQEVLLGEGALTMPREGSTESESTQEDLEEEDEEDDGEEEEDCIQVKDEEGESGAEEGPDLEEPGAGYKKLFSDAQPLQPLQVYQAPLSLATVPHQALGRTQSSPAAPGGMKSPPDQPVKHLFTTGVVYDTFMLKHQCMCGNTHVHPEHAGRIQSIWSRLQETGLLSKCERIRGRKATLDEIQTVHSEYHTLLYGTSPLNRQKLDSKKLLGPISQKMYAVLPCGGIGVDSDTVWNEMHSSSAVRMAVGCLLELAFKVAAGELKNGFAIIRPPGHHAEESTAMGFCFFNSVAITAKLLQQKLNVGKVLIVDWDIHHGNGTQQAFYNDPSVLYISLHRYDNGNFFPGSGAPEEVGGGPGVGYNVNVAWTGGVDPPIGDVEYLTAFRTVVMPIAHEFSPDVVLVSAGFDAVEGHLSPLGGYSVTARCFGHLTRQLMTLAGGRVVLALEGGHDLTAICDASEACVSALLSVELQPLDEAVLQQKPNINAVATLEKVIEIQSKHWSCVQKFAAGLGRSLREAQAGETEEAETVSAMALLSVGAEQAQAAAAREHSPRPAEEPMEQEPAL

Acetylcholinesterase = Acetylcholinesterase (Homo sapiens, UniProt P22303); experiment: Inhibition of recombinant human C-terminal 6His-tagged AChE (Glu32 to Leu614 residues) expressed in CHO cells using acetylthiocholine iodide as substrate preincubated for 5 mins measured after 15 mins by DTNB reagent based assay
Chain of Acetylcholinesterase (P22303 whole entry): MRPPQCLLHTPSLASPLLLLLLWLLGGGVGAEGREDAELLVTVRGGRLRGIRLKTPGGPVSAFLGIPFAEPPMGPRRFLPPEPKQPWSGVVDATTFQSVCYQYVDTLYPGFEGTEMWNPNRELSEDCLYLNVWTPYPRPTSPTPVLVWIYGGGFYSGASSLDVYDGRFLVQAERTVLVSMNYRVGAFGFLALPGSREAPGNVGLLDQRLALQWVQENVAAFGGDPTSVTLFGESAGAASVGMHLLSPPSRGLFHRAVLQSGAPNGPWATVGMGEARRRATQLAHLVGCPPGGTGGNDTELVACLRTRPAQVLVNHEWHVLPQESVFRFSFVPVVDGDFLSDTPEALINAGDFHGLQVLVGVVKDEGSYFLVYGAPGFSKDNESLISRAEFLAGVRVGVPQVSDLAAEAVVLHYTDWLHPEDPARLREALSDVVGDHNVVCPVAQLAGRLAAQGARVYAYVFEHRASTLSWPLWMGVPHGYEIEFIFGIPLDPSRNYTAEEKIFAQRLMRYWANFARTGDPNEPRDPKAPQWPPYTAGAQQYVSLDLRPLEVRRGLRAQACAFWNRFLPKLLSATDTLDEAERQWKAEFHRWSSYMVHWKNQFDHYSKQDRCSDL
In short: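 Enzyme, compounds, acetylthiocholine iodide and DTNB diluted in 100 mM phosphate buffer pH 7.4. AChE was preincubated with the compound at varying concentrations for 5 min at 37 °C. The reaction was started with 1 mM ATCI solution and run 15 min at 37 °C. 2 mM DTNB solution was then added for 5 min. Absorbance read at 412 nm. IC50 set 0.1% DMSO wells as 100% and no-enzyme wells as 0%. Run in triplicate.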

[1] = biological target: T1, Protein deacetylase HDAC6 (Homo sapiens, UniProt Q9UBN7); experiment: Inhibition of recombinant human full-length N-terminal GST-tagged HDAC6 expressed in baculovirus infected Sf9 insect cells using Boc-Lys(Ac)-AMC as substrate preincubated for 5 mins followed by substrate addition and measured after 30 mins by fluorescence assay
T1 sequence (Q9UBN7 whole entry): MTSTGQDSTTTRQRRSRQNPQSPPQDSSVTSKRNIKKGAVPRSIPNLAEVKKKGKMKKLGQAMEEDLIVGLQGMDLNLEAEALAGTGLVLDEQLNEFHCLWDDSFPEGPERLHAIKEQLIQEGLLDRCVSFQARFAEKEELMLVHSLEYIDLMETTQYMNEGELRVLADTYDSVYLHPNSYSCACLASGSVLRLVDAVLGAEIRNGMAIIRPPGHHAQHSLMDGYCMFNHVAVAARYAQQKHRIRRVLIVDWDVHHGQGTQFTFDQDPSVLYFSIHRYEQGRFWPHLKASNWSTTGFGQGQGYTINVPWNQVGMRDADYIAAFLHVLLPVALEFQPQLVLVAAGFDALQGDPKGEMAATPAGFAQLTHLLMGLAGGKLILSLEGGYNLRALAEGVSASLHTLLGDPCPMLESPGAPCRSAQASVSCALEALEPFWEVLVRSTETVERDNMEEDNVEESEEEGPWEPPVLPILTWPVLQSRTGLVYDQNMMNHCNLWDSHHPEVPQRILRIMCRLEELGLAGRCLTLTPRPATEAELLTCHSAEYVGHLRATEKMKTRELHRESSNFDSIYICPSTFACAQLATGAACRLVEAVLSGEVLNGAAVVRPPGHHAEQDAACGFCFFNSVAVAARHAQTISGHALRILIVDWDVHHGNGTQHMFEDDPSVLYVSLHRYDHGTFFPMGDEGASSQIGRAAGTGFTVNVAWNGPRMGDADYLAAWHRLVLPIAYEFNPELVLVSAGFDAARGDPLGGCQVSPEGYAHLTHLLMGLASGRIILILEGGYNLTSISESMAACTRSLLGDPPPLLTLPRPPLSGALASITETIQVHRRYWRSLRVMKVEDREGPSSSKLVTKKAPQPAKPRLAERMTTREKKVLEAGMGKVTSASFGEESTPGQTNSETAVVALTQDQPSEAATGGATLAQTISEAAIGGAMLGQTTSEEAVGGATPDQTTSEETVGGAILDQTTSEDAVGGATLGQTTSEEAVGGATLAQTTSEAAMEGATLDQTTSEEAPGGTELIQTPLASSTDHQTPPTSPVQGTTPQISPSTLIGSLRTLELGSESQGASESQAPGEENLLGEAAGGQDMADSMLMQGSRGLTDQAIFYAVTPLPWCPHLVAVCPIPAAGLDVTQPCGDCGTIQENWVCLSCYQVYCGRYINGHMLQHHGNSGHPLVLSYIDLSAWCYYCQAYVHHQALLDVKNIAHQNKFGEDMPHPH

Histone deacetylase 4 = Histone deacetylase 4 (Homo sapiens, UniProt P56524); experiment: Inhibition of recombinant human N-terminal GST-tagged/C-terminal His-tagged HDAC4 (627 to 1084 residues) expressed in baculovirus expression system using Boc-Lys(TFA)-AMC as substrate preincubated for 5 mins followed by substrate addition and measured after 30 mins by fluorescence assay
Chain of Histone deacetylase 4 (P56524 whole entry, the tested form may be a part): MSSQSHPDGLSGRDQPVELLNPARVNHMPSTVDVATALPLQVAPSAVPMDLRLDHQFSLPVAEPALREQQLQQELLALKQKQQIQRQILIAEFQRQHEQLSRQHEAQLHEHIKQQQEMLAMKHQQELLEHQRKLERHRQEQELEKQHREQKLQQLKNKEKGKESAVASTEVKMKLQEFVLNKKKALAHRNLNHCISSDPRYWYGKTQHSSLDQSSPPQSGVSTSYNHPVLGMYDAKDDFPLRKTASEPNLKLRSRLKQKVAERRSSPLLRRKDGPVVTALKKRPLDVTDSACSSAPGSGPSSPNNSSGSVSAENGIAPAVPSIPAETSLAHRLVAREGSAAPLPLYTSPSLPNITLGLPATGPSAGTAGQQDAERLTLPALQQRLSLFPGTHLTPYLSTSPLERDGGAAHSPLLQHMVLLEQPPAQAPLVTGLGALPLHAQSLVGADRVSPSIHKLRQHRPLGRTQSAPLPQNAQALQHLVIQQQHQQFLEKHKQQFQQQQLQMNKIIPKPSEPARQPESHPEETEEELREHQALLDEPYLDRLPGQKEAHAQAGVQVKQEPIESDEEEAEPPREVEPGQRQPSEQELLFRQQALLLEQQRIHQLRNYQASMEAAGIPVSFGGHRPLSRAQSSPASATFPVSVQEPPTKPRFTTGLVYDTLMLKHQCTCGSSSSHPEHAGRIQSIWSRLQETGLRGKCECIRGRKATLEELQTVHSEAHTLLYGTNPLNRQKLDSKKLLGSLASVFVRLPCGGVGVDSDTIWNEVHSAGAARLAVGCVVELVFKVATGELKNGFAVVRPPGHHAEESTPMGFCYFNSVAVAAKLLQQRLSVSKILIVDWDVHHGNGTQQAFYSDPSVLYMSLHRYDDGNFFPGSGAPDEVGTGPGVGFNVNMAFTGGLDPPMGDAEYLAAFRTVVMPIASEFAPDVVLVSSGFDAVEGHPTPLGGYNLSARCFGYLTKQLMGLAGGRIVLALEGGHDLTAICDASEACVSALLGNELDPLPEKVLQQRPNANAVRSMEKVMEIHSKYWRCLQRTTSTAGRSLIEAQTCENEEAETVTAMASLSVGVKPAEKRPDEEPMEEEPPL

[2] = biological target: T2, Amyloid-beta precursor protein (Homo sapiens, UniProt P05067); experiment: Inhibition of amyloid beta (1 to 42) (unknown origin) self aggregation after 24 hrs by thioflavin-T fluorescence method
T2 sequence (P05067 whole entry): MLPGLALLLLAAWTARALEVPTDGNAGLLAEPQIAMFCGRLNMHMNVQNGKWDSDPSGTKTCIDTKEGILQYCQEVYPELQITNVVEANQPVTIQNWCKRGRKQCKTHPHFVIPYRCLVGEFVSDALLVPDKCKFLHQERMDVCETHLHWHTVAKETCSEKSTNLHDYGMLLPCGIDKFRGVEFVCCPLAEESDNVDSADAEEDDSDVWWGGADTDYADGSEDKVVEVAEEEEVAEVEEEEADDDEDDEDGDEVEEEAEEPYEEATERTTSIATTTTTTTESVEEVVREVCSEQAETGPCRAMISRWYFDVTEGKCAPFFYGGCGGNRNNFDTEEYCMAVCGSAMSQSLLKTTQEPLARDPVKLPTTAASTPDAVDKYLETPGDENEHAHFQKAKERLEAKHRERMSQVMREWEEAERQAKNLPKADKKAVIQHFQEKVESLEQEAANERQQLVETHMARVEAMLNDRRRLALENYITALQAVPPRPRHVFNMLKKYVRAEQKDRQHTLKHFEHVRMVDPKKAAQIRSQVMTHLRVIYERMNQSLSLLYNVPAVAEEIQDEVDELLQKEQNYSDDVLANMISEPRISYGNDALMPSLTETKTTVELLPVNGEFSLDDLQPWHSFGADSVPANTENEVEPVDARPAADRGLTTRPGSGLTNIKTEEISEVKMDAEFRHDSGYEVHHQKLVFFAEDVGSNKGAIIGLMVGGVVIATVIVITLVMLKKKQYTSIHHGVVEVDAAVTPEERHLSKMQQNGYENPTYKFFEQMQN
In short: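 ThT aggregation assay. Compound at varying concentrations combined with 10 µM Aβ1-42 (1 mM DMSO stock), 10 µM ThT, 1 mM EDTA in 50 mM phosphate buffer (150 mM NaCl, pH 7.4). Incubated 24 h at 37 °C with shaking at 700 rpm; fluorescence ex 440/em 486 nm. 0.1% DMSO wells = 100% aggregation; compound wells without Aβ = background. IC50 from triplicates.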

[3] = biological target: T2, Amyloid-beta precursor protein; experiment: Disaggregation of self-induced amyloid beta (1 to 42) (unknown origin) preformed fibrils at 10 uM measured after 24 hrs by thioflavin-T fluorescence assay relative to control
In short: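 Aβ1-42 (10 µM) with 10 µM ThT and 1 mM EDTA in 50 mM phosphate buffer (150 mM NaCl, pH 7.4) pre-aggregated 24 h at 37 °C, 700 rpm; fluorescence read (ex 440/em 486 nm). Compound then added and incubated a further 24 h at 37 °C before re-reading. Disaggregation = (first − second reading)/first reading. Triplicate.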

[4] = biological target: Class 1 histone deacetylase (Homo sapiens, UniProt Q13547+O15379+Q92769+Q9BY41); experiment: Inhibition of class 1 HDAC in human HeLa cell nuclear extract using Boc-Lys(Ac)-AMC as substrate preincubated for 5 mins followed by substrate addition and measured after 30 mins by fluorescence assay; format: cell-based
Histone deacetylase 9 = Histone deacetylase 9 (Homo sapiens, UniProt Q9UKV0); experiment: Inhibition of recombinant human C-terminal His-tagged HDAC9 (604 to 1066 residues) expressed in baculovirus infected Sf9 cells using fluorogenic HDAC 2A substrate preincubated for 5 mins followed by substrate addition and measured after 30 mins by fluorescence assay
Chain of Histone deacetylase 9 (Q9UKV0 whole entry, the tested form may be a part): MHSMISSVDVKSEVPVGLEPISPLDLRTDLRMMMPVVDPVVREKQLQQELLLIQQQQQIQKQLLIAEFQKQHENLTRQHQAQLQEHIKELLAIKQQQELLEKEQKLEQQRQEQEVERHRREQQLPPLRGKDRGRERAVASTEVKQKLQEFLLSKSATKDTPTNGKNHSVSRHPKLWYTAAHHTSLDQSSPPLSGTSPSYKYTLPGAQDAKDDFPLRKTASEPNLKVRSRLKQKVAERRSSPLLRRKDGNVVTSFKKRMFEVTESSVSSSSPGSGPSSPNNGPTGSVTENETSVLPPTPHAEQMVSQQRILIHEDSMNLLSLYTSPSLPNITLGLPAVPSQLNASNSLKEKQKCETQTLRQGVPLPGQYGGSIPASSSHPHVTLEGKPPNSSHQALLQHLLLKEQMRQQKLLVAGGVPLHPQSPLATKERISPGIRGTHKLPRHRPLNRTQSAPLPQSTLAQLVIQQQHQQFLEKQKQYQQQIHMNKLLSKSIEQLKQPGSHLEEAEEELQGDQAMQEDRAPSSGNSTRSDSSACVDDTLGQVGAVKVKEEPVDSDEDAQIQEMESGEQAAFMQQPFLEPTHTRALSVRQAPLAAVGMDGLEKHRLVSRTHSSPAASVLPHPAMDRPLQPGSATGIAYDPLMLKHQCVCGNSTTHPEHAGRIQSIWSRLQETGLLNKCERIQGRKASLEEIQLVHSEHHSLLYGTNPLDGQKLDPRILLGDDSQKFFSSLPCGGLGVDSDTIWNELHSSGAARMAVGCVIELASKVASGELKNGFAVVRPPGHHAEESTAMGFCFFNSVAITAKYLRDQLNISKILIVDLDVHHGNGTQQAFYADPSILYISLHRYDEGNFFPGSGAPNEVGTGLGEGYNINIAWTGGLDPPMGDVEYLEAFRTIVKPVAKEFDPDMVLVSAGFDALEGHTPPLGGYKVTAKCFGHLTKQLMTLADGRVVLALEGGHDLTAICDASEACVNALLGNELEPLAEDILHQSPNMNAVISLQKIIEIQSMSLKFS

[5] = Half life in human liver microsomes at 1 uM preincubated for 3 mins followed by NADPH addition and measured up to 60 mins by LC-MS/MS analysis; format: ADME, Microsome; conditions: time <=63 min
In short: (§1)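 Mixed-gender human liver microsomes with test article at 1 µM final. Testosterone (5 µM) run separately as control. Mixture without cofactor equilibrated 3 min at 37 °C in a shaking water bath, then started with cofactor. Aliquots taken at 0, 10, 20, 30 and 60 min. CLint = k/P, where k is the elimination rate constant and P is the incubation protein concentration.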

[6] = Intrinsic clearance in human liver microsomes at 1 uM preincubated for 3 mins followed by NADPH addition and measured up to 60 mins by LC-MS/MS analysis; format: ADME, Microsome; conditions: 1 h, time <=63 min; in short: as §1
[7] = Elimination rate constant in human liver microsomes at 1 uM preincubated for 3 mins followed by NADPH addition and measured up to 60 mins by LC-MS/MS analysis; format: ADME, Microsome; conditions: time <=63 min; in short: as §1
Histone deacetylase 7 = biological target: T3, Histone deacetylase 7 (Homo sapiens, UniProt Q8WUI4); experiment: Inhibition of recombinant human N-terminal GST-tagged HDAC7 (518 to end residues) expressed in baculovirus infected Sf9 cells using fluorogenic HDAC 2A substrate preincubated for 5 mins followed by substrate addition and measured after 30 mins by fluorescence assay
T3 sequence (Q8WUI4 whole entry): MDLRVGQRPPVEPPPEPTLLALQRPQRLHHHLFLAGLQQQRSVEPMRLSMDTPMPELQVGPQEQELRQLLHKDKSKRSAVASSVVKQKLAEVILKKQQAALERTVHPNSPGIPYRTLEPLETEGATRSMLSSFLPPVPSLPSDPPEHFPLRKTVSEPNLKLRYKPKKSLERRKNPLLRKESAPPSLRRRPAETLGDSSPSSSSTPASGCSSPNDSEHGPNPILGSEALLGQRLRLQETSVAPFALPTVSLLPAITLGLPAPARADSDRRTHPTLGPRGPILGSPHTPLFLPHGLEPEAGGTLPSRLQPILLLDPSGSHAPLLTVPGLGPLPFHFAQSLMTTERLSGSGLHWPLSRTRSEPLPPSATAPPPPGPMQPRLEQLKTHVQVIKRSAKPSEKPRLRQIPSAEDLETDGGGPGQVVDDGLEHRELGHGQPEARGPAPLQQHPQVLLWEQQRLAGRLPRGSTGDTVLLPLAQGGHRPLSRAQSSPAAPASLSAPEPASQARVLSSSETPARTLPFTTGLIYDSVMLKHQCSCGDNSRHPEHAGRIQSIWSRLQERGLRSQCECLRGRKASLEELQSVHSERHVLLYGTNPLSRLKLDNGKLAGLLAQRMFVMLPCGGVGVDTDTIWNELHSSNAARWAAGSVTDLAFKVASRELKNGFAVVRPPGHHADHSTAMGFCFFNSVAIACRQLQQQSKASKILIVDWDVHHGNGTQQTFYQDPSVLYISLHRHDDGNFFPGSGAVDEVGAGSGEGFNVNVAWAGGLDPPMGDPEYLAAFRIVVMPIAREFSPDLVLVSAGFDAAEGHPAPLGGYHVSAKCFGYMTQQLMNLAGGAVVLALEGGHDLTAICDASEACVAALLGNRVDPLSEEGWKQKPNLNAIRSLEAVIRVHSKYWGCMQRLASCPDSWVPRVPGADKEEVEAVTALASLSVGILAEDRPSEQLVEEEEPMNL

COc1ccc2nc3cc(Cl)ccc3c(Nc3ccc(C(=O)NO)cc3)c2n1
IC50 (Histone deacetylase 5): 15.2 µM
IC50 (Acetylcholinesterase): 9.25 µM
IC50 [1]: 0.34 µM
IC50 (Histone deacetylase 4): > 40 µM
IC50 [2]: 34.9 µM
inhibition [3]: 53%
IC50 [4]: 0.8 µM
IC50 (Histone deacetylase 9): > 40 µM

c1ccc2nc3ccccc3cc2c1 [ACRIDINE]
IC50 (Acetylcholinesterase): 6.84 µM

O=C(CCCCCCC(=O)Nc1ccccc1)NO [VORINOSTAT]
IC50 [2]: > 20 µM
inhibition [3]: 0%

C[C@]12CC[C@H]3[C@@H](CCC4=CC(=O)CC[C@@]43C)[C@@H]1CC[C@@H]2O [TESTOSTERONE]
half-life at 1 µM [5]: 25.7 min
CLint [6]: 54 µL/min/mg
k el at 1 h, 1 µM [7]: 0.00045 s⁻¹

O=C(NO)c1ccc(Nc2c3c(nc4ccccc24)CCCC3)cc1
IC50 (Histone deacetylase 5): 17.5 µM
IC50 (Acetylcholinesterase): 1.97 µM
IC50 [1]: 3.55 µM
IC50 (Histone deacetylase 4): > 40 µM
IC50 [2]: > 20 µM
IC50 (Histone deacetylase 7): > 40 µM
inhibition [3]: 0%
IC50 [4]: > 40 µM
IC50 (Histone deacetylase 9): > 40 µM

O=c1c(O)c(-c2ccc(O)cc2O)oc2cc(O)cc(O)c12 [MORIN]
IC50 [2]: 8.5 µM

O=C(NO)c1ccc(Nc2c3ccccc3nc3ccc(OCc4ccccc4)cc23)cc1
IC50 (Histone deacetylase 5): 0.43 µM
IC50 (Acetylcholinesterase): 2.64 µM
IC50 [1]: 0.22 µM
IC50 (Histone deacetylase 4): 1.21 µM
IC50 [2]: 3 µM
IC50 (Histone deacetylase 7): 3.1 µM
inhibition [3]: 57%
IC50 [4]: 3.5 µM
IC50 (Histone deacetylase 9): 1.25 µM

O=C(NO)c1ccc(Nc2c3ccccc3nc3ccc(OC(F)(F)F)cc23)cc1
IC50 (Histone deacetylase 5): 15.8 µM
IC50 (Acetylcholinesterase): 3.65 µM
IC50 [1]: 0.029 µM
IC50 (Histone deacetylase 4): 14.7 µM
IC50 [2]: 3.5 µM
inhibition [3]: 53%
IC50 [4]: 0.67 µM
IC50 (Histone deacetylase 9): 31.1 µM

O=C(CCc1ccc(Nc2c3ccccc3nc3ccccc23)cc1)NO
IC50 (Histone deacetylase 5): 2.58 µM
IC50 [1]: 0.14 µM
IC50 (Histone deacetylase 4): 7.06 µM
IC50 [4]: 0.1 µM
IC50 (Histone deacetylase 9): 29 µM

O=C(NO)c1cccc(Nc2c3ccccc3nc3ccccc23)c1
IC50 (Histone deacetylase 5): 20.8 µM
IC50 [1]: 4.69 µM
IC50 (Histone deacetylase 4): 29.4 µM
IC50 [4]: > 40 µM
IC50 (Histone deacetylase 9): 12.2 µM

O=C(NO)c1ccc(Nc2c3ccccc3nc3ccc(F)cc23)cc1
IC50 (Histone deacetylase 5): 0.69 µM
IC50 (Acetylcholinesterase): 0.6 µM
IC50 [1]: 0.029 µM
IC50 (Histone deacetylase 4): 3.04 µM
IC50 [2]: > 20 µM
inhibition [3]: 38%
IC50 [4]: 0.25 µM
IC50 (Histone deacetylase 9): 0.52 µM

O=C(Cc1ccc(Nc2c3ccccc3nc3ccccc23)cc1)NO
IC50 (Histone deacetylase 5): 1.66 µM
IC50 [1]: 0.074 µM
IC50 (Histone deacetylase 4): 26.6 µM
IC50 (Histone deacetylase 7): 1.94 µM
IC50 [4]: 2.07 µM
IC50 (Histone deacetylase 9): 6.42 µM

O=C(NO)c1ccc(Nc2ccnc3ccccc23)cc1
IC50 (Histone deacetylase 5): 3.37 µM
IC50 (Acetylcholinesterase): 0.83 µM
IC50 [1]: 0.039 µM
IC50 (Histone deacetylase 4): > 40 µM
IC50 [2]: > 20 µM
inhibition [3]: 0%
IC50 [4]: 0.6 µM
IC50 (Histone deacetylase 9): 13.2 µM

COc1cc2nc3ccccc3c(Nc3ccc(C(=O)NO)cc3)c2c(OC)c1OC
IC50 (Histone deacetylase 5): 4.23 µM
IC50 (Acetylcholinesterase): 0.64 µM
IC50 [1]: 0.16 µM
IC50 (Histone deacetylase 4): 15.7 µM
IC50 [2]: 13 µM
IC50 (Histone deacetylase 7): 4.57 µM
inhibition [3]: 42%
IC50 [4]: 0.81 µM
IC50 (Histone deacetylase 9): 4.95 µM
